Reference: ChEMBL document CHEMBL1123064, “[1,4]Benzoxazine-2,3-diones as antiallergic agents” (J Med Chem, 1985)
pIC50: −log10 of the molar value.

Tests used:
Rattus norvegicus [1] = assay: Inhibition of antigen-induced […] at a dose of 25 mg/kg in passive cutaneous anaphylaxis in the male Sprague-Dawley rats; type: functional
Procedure, shortened: (§1)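 IgE antiserum was raised in male Sprague-Dawley rats with im ovalbumin/aluminum hydroxide plus ip B. pertussis. Naive rats were sensitized intradermally at dorsal sites (antiserum 1:20). After 48 h, groups of four received oral compound or vehicle (1% methylcellulose). 10 min later, iv challenge with 4 mg ovalbumin in 1% Evans blue; blued wheal areas measured at 30 min; Student's t test.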

Rattus norvegicus [2] = species on record: Rattus norvegicus; assay: Concentration required to inhibit antigen-induced release of histamine (AIR) by 50% from passively sensitized rat mast cells; type: functional, cell-based; details: read-out: I50
Procedure, shortened: (§2)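 Washed rat mast cells, passively sensitized in vitro with rat anti-ovalbumin serum, washed again, then challenged with ovalbumin; histamine release measured. Compounds dissolved in Me2SO (final 0.17%). I50 read from concentration-dependent inhibition; number of experiments in parentheses. DSCG positive control in every experiment.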

Rattus norvegicus [3] = assay: Effective dose against passive cutaneous anaphylaxis in rat when administered perorally.; type: functional; details: po; procedure, shortened: as §1
Rattus norvegicus [4] = assay: Effective dose against passive cutaneous anaphylaxis when administered perorally.; type: functional; details: po; procedure, shortened: as §1
Rattus norvegicus [5] = species on record: Rattus norvegicus; assay: Concentration required to inhibit antigen-induced release of histamine (AIR) by 50% from passively sensitized rat mast cells at p<0.01; type: functional, cell-based; details: Mast cell, read-out: I50; procedure, shortened: as §2
Rattus norvegicus [6] = assay: Percent Inhibition of antigen-induced release of histamine at a dose of 50 mg/kg in passive cutaneous anaphylaxis in the male Sprague-Dawley rats; type: functional; procedure, shortened: as §1
Rattus norvegicus [7] = assay: Inhibition of antigen-induced release of histamine at a dose of 50 mg/kg in passive cutaneous anaphylaxis in the male Sprague-Dawley rats; type: functional; procedure, shortened: as §1
Rattus norvegicus [8] = assay: Effective dose against passive anaphylaxis in rat when administered intraperitoneally.; type: functional; details: ip
Rattus norvegicus [9] = assay: Effective dose against passive cutaneous anaphylaxis in rat when administered intraperitoneally.; type: functional; details: ip

SMILES | inhibition in vivo at 25 mg/kg (Rattus norvegicus [1]) | pIC50 (Rattus norvegicus [2]) | inhibition in vivo at 50 mg/kg (Rattus norvegicus [6]) | other results
O=c1[nH]c2cc(Cl)ccc2oc1=O | 14% | – | – | –
COc1ccc2oc(=O)c(=O)[nH]c2c1 | 21% | 4.82 | – | –
O=c1[nH]c2cc3[nH]c(=O)c(=O)oc3cc2oc1=O | 13% | 5.52 | – | ED50 (Rattus norvegicus [3]): > 125 mg/kg
O=c1[nH]c2cc(C(F)(F)F)ccc2oc1=O | 20% | 4.00 | – | –
O=c1[nH]c2cc3oc(=O)c(=O)[nH]c3cc2oc1=O | 0% | 5.92 | – | ED50 (Rattus norvegicus [3]): > 125 mg/kg
C=CCc1cc(OC)c2oc(=O)c(=O)[nH]c2c1 | 77% | 5.00 | – | ED50 (Rattus norvegicus [4]): 7 mg/kg
O=c1[nH]c2cc3ccccc3cc2oc1=O | 11% | – | 45% | pIC50 (Rattus norvegicus [5]): 4.35
O=c1[nH]c2cc3c(cc2oc1=O)CCCC3 | 15% | 5.00 | – | ED50 (Rattus norvegicus [3]): 96 mg/kg
COc1ccc2[nH]c(=O)c(=O)oc2c1 | 33% | 4.55 | – | –
COC(=O)c1cc(OC)c2oc(=O)c(=O)[nH]c2c1 | 35% | 5.47 | – | –
COc1cc2[nH]c(=O)c(=O)oc2cc1OC | 45% | 4.52 | 100% | ED50 (Rattus norvegicus [3]): 20 mg/kg
CCOC(=O)C(=O)Nc1ccc2oc(=O)c(=O)[nH]c2c1 | – | 4.22 | – | –
Cc1ccc2[nH]c(=O)c(=O)oc2c1 | – | 4.49 | 97% | –
COc1cccc2[nH]c(=O)c(=O)oc12 | 88% | 5.15 | 89% | ED50 (Rattus norvegicus [3]): 14 mg/kg
CCOC(=O)c1ccc2oc(=O)c(=O)[nH]c2c1 | 0% | 5.00 | – | –
O=c1[nH]c2ccccc2oc1=O | – | 4.38 | 70% | –
O=c1[nH]c2c(ccc3ccccc32)oc1=O | – | > 4.00 | 18% | –
N#Cc1ccc2[nH]c(=O)c(=O)oc2c1 | – | 4.82 | – | inhibition in vivo at 50 mg/kg (Rattus norvegicus [7]): 14%; ED50 (Rattus norvegicus [8]): 23 mg/kg
O=c1[nH]c2cc([N+](=O)[O-])ccc2oc1=O | – | 6.10 | 91% | inhibition in vivo at 50 mg/kg (Rattus norvegicus [7]): 24%
O=C(O)c1ccc2[nH]c(=O)c(=O)oc2c1 | 7% | 4.80 | 83% | –
O=c1[nH]c2ccc(O)cc2oc1=O | – | 3.77 | – | –
O=C([O-])c1cc(=O)c2c(OCC(O)COc3cccc4oc(C(=O)[O-])cc(=O)c34)cccc2o1.[Na+].[Na+] [CROMOLYN SODIUM] | – | 5.35 | – | ED50 (Rattus norvegicus [9]): 6 mg/kg
